For test [1], the target named is 5-hydroxytryptamine receptor 7 (Homo sapiens, UniProt P34969). In words: Displacement of [3H]LSD from human cloned 5HT7 receptor expressed in CHO cells. In kind it is cell-based. In short, it runs like this:
(§1)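 Binding selectivity used stably expressed human receptors, 5-HT in CHO cells and dopamine in CHO-K1. Radioligands: [125I]DOI for 5-HT2A (agonist radioligand), [3H]-5-HT for 5-HT2C, [3H]LSD for 5-HT7, [3H]spiperone for D2, D3 and D4. Values are IC50 in nM.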
(Loss of bound radioactivity is the signal in a displacement assay; it reports binding, not function.)

The next test addresses D(3) dopamine receptor (Homo sapiens, UniProt P35462). In words: Displacement of [3H]spiperone from human cloned dopamine D3 receptor expressed in CHO-K1 cells. Type of test: cell-based. An outline of the steps:
as §1

The target of test [2] is T1, 5-hydroxytryptamine receptor 6 (Homo sapiens, UniProt P50406). In words: Agonist activity at human cloned 5HT6 receptor expressed in HeLa cells assessed as induction of adenylyl cyclase activity by RIA. Type of test: functional, cell-based. An outline of the steps:
(§2)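 Transfected HeLa cells expressing human 5-HT6 were washed with Krebs buffer and preincubated 5 min at 37 °C in Krebs with 500 µM IBMX. They were then stimulated 10 min at 37 °C with compound over 0.1–10000 nM. Agonist potency came from concentration–response curves, and percent efficacy was taken relative to a serotonin maximal response.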

The target of test [3] is 5-hydroxytryptamine receptor 1D (Homo sapiens) (UniProt P28221). In words: Displacement of [3H]5-HT from human cloned 5HT1D receptor expressed in CHO cells at 1 uM. In kind it is cell-based. An outline of the steps:
(§3)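 Human 5-HT1B, 5-HT1D and 5-HT1F receptors were stably expressed in CHO cells and labelled with [3H]-5-HT. Results are given as percent inhibition at a single 1 µM concentration.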

Test [4] deals with T2, 5-hydroxytryptamine receptor 2C (Homo sapiens, UniProt P28335).
T2 sequence (P28335 whole entry): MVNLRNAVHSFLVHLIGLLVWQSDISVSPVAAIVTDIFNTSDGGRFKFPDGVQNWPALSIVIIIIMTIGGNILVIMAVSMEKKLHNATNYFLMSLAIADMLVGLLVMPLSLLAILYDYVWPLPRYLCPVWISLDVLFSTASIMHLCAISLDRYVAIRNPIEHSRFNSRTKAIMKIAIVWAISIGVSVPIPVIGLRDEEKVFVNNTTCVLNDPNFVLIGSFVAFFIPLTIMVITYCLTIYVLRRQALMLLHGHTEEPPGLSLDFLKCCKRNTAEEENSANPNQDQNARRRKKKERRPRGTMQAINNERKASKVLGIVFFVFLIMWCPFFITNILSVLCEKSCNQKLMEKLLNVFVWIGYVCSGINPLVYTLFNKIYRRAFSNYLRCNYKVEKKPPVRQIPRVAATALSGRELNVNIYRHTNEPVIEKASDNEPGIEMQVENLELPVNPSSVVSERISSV
In words: Displacement of [3H]5-HT from human cloned 5HT2C receptor expressed in CHO cells. Type of test: cell-based. An outline of the steps:
as §1

The species entered for test [5] is Homo sapiens. In words: Selectivity ratio of IC50 for human cloned 5HT1D receptor to human cloned 5HT6 receptor.
The target in test [6] is T1, 5-hydroxytryptamine receptor 6. In words: Displacement of [3H]LSD from human cloned 5HT6 receptor expressed in HeLa cells. In kind it is cell-based. An outline of the steps: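 Radioligand binding used human 5-HT6 receptor stably expressed in HeLa cells with [3H]LSD as the radioligand. Affinity is reported as Ki.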
The species named for test [7] is Homo sapiens. In words: Selectivity ratio of IC50 for human cloned dopamine D4 receptor to human cloned 5HT6 receptor.
Test [8] is filed under the species Homo sapiens. In words: Selectivity ratio of IC50 for human cloned 5HT2C receptor to human cloned 5HT6 receptor.
The target of test [9] is T1, 5-hydroxytryptamine receptor 6. In words: Agonist activity at human cloned 5HT6 receptor expressed in HeLa cells assessed as induction of adenylyl cyclase activity by RIA relative to serotonin. Type of test: functional, cell-based. In short, it runs like this: as §2
In test [10] the target is T3, 5-hydroxytryptamine receptor 1F (Homo sapiens) (UniProt P30939).
T3 sequence (whole entry): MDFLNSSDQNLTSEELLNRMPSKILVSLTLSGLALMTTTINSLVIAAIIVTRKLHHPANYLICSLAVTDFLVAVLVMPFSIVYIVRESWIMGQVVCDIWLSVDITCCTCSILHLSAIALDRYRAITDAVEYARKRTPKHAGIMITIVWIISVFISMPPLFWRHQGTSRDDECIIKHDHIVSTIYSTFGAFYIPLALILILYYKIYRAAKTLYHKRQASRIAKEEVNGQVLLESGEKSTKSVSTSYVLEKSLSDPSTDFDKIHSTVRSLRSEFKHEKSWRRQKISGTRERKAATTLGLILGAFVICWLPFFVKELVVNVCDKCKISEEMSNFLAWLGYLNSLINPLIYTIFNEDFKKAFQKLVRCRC
In words: Displacement of [3H]5-HT from human cloned 5HT1F receptor expressed in CHO cells at 1 uM. Type of test: cell-based. In short, it runs like this:
as §3

Test [11] addresses 5-hydroxytryptamine receptor 2A (Homo sapiens, UniProt P28223). In words: Displacement of [125I]DOI from human cloned 5HT2A receptor expressed in CHO cells. Type of test: cell-based. An outline of the steps: as §1
The species entered for test [12] is Homo sapiens. In words: Selectivity ratio of IC50 for human cloned dopamine D3 receptor to human cloned 5HT6 receptor.
A further test addresses T4, D(4) dopamine receptor (Homo sapiens, UniProt P21917).
T4 sequence (P21917 whole entry): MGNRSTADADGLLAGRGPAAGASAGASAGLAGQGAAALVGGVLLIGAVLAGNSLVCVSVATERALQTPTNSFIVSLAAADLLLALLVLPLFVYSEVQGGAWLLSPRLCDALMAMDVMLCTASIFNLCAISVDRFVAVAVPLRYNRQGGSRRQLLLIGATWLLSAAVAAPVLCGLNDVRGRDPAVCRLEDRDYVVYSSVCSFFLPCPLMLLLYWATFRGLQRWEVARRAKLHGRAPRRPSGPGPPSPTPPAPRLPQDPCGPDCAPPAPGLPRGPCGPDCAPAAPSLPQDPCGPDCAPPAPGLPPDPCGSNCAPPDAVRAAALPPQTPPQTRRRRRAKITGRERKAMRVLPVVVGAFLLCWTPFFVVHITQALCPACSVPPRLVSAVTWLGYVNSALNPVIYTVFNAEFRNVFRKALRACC
In words: Displacement of [3H]spiperone from human cloned dopamine D4 receptor expressed in CHO-K1 cells. Type of test: cell-based. In short, it runs like this:
as §1

The target in a further test is D(2) dopamine receptor (Homo sapiens, UniProt P14416). In words: Displacement of [3H]spiperone from human cloned dopamine D2 receptor expressed in CHO-K1 cells. Type of test: cell-based. An outline of the steps: as §1
For test [13], the species on record is Homo sapiens. In words: Selectivity ratio of IC50 for human cloned 5HT1F receptor to human cloned 5HT6 receptor.
For test [14], the target named is 5-hydroxytryptamine receptor 1B (Homo sapiens) (UniProt P28222). In words: Displacement of [3H]5-HT from human cloned 5HT1B receptor expressed in CHO cells at 1 uM. Type of test: cell-based. An outline of the steps:
as §3

Test [15] is filed under the species Homo sapiens. In words: Selectivity ratio of IC50 for human cloned 5HT1B receptor to human cloned 5HT6 receptor.
Test [16] is filed under the species Homo sapiens. In words: Selectivity ratio of IC50 for human cloned dopamine D2 receptor to human cloned 5HT6 receptor.
The species entered for test [17] is Homo sapiens. In words: Selectivity ratio of IC50 for human cloned 5HT2A receptor to human cloned 5HT6 receptor.
Test [18] is filed under the species Homo sapiens. In words: Selectivity ratio of IC50 for human cloned 5HT7 receptor to human cloned 5HT6 receptor.
For test [19], the system named is Rattus norvegicus. In words: Increase in extracellular glutamate level in Sprague-Dawley rat frontal cortex at 30 mg/kg, sc. Type of test: functional, organism-based. Also noted: dose 30 mg/kg. In short, it runs like this:
(§4)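 Rats received a single acute subcutaneous dose of 30 mg/kg. Extracellular GABA and glutamate in frontal cortex were followed over time from about −100 to 350 min around dosing and compared with vehicle-treated animals, with significance set at P < 0.05.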

The subject of test [20] is Rattus norvegicus. In words: Inhibition of schedule-induced polydipsia in po dosed Sprague-Dawley rat assessed as reduction of adjunctive drinking behavior. In kind it is functional. In short, it runs like this: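 In the schedule-induced polydipsia model, rats were dosed orally at 30, 56 and 100 mg/kg against a vehicle group. Adjunctive drinking was measured, an ED50 was derived, and comparison with vehicle used P < 0.05.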

Test [21] has as its system Rattus norvegicus. In words: Increase in extracellular GABA level in Sprague-Dawley rat frontal cortex at 30 mg/kg, sc. Also noted: dose 30 mg/kg. Type of test: functional, organism-based. In short, it runs like this:
as §4

The values below come from ChEMBL document CHEMBL1155250, “Novel 1-aminoethyl-3-arylsulfonyl-1H-pyrrolo[2,3-b]pyridines are potent 5-HT(6) agonists” (Bioorg Med Chem, 2009).

pEC50, pIC50, pKi: −log10 of the molar value. The source made the active and inactive calls. The rule behind the calls is not given here.

T1 sequence (P50406 whole entry): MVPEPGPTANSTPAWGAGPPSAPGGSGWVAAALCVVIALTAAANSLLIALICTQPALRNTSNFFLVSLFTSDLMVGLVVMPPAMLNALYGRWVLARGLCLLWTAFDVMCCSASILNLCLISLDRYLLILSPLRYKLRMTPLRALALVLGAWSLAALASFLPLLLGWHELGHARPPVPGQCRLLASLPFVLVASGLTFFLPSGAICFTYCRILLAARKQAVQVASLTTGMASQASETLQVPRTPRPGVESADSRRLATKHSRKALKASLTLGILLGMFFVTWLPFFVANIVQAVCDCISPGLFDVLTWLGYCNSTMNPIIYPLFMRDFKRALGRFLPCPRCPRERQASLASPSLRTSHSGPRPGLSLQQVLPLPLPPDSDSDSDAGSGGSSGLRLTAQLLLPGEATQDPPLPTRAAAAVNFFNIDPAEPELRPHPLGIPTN
5-hydroxytryptamine receptor 1D (Homo sapiens), sequence (P28221 whole entry): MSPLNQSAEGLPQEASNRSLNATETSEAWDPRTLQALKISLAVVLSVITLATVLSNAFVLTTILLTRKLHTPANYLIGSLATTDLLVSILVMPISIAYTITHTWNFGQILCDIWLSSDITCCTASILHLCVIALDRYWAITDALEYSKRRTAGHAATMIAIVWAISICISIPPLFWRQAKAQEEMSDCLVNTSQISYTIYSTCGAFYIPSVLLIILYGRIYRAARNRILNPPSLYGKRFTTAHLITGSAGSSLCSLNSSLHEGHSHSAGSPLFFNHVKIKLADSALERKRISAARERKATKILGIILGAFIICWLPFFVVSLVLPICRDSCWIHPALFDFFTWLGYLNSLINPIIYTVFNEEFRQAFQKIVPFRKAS
5-hydroxytryptamine receptor 1B (Homo sapiens), sequence (P28222 whole entry): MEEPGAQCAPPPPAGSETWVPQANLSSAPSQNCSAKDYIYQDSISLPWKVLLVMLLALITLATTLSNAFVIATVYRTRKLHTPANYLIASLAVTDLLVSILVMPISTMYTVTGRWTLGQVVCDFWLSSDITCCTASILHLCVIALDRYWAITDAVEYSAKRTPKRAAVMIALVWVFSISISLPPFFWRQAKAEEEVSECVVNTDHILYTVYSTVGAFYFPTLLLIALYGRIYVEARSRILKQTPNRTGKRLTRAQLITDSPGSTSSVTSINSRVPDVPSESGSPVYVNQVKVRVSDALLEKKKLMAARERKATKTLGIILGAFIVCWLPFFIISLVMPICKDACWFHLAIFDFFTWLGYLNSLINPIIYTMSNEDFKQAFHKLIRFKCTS
5-hydroxytryptamine receptor 7, sequence (P34969 whole entry): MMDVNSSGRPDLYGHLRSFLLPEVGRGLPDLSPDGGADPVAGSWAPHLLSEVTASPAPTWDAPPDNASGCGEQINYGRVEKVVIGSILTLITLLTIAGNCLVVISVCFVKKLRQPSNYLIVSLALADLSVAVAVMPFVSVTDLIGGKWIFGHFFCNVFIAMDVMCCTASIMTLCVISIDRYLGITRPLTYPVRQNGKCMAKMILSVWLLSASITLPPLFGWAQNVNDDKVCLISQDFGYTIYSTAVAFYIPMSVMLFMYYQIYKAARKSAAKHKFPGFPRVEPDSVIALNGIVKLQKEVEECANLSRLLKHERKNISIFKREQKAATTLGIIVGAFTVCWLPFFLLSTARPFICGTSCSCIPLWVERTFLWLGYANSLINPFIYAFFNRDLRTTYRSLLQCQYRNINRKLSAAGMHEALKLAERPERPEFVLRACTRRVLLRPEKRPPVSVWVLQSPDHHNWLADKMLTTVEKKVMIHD
5-hydroxytryptamine receptor 2A, sequence (P28223 whole entry): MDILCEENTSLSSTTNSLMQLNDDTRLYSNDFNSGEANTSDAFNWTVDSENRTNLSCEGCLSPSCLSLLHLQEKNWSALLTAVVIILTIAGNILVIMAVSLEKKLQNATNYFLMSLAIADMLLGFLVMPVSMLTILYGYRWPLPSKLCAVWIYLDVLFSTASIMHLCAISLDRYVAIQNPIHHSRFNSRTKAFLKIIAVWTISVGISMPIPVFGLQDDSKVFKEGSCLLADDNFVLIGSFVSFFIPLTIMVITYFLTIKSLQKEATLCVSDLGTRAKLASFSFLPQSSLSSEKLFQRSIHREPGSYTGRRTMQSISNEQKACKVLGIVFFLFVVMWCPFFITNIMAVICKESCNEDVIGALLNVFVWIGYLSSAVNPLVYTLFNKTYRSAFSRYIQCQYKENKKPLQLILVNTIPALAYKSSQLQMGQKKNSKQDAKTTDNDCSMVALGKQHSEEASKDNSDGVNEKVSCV
D(2) dopamine receptor, sequence (P14416 whole entry): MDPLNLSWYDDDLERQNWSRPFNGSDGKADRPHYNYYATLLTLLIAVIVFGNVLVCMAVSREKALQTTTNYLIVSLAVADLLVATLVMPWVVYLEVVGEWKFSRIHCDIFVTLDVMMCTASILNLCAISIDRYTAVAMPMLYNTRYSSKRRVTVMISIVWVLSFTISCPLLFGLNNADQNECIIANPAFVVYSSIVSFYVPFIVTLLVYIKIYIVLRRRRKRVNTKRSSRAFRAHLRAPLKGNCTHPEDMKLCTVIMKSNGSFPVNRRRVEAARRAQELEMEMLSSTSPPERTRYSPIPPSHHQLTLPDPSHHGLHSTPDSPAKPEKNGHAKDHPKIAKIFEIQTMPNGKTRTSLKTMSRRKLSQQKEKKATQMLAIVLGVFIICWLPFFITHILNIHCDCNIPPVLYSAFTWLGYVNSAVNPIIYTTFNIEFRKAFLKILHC
D(3) dopamine receptor, sequence (P35462 whole entry): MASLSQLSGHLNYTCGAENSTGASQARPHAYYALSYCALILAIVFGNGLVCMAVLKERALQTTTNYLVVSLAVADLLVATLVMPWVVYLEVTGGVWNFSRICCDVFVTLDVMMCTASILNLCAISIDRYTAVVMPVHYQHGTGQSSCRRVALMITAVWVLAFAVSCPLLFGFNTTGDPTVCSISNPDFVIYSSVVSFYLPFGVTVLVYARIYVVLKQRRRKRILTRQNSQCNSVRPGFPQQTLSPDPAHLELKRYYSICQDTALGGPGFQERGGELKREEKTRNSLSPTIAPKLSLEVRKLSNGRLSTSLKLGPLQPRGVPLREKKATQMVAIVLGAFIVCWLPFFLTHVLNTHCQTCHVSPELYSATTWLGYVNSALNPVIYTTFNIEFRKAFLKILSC

One may read the pIC50 as the negative decadic logarithm of the IC50, by convention in mol/L. A low value points to a large IC50. What is called pEC50 is −log10 of the EC50, conventionally taken in molar units. A word on the inhibition: it is the change of the read-out against control, counted positive when it falls. Read a high inhibition as a strong effect. In general, pKi refers to −log10 of the Ki, conventionally taken in molar units. A low value points to a large Ki. The term Emax denotes the maximal effect, on the per cent scale that the assay sets. As to `CN(C)CCn1cc(S(=O)(=O)c2cccc(Cl)c2)c2cccnc21`, the negative-log IC50 (pIC50) was 5.91 in [1]; below 5.30 on D(3) dopamine receptor; 6.32 in [4]; 6.88 in [11]; below 5.30 at D(4) dopamine receptor; below 5.30 at D(2) dopamine receptor. Moreover, the pEC50 in test [2] was 7.82. Further, the inhibition in test [3] stood at 10%; in test [10], 29%; in test [14], 46%. In addition, the Ratio IC50 in the test filed under Homo sapiens [5], in the test filed under Homo sapiens [7], in the test listed under Homo sapiens [8], in the test listed under Homo sapiens [12], in the test listed under Homo sapiens [13] and in the test listed under Homo sapiens [15] was above 50 in each case. Also, the Ratio IC50 in the test listed under Homo sapiens [16], in the test listed under Homo sapiens [17] and in the test listed under Homo sapiens [18] was above 50 throughout. The molecule further showed a negative-log Ki (pKi) in [6] of 8.64. For the same molecule, the Emax in test [9] was 86%.

As a reminder, the ED50 is the dose that gives a 50% effect, or the effect in half of the subjects. For the molecule `CN(C)CCn1cc(S(=O)(=O)c2cccc(F)c2)c2cccnc21`, the pIC50 in test [1] is 5.32; on D(3) dopamine receptor, below 5.30; in [4], 6.19; in test [11], 6.45; at D(4) dopamine receptor, below 5.30; on D(2) dopamine receptor it was below 5.30. Also, the inhibition turned out to be 16% in [3], 22% in test [10] and 30% in test [14]. In addition, the outcome in the test with Rattus norvegicus [19] was inactive. Further, in test [9], the Emax was found to be 100%. The ED50 in the test with Rattus norvegicus [20] turned out to be 89.5 mg/kg. In addition, the result with Rattus norvegicus [21] was Active.
